Calls of active or inactive are those of the source. The calls are words filed in the database; no cut-off is given here.
How the values were obtained:
[1] = Cytotoxicity against human 518A2 cells after 24 hrs by MTT assay; assay type: functional, cell-based; details: 518A2, 24 h
Procedure, shortened: (§1)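 MTT assay. Cells seeded and cultured 24 h, then exposed to compound for 24, 48 or 72 h. MTT added to a final 0.05% (HL-60, 518A2) or 0.1% (KB-V1, MCF-7) for 2 h. Formazan dissolved in 10% SDS/DMSO with 0.6% acetic acid; absorbance read at 570 nm against 630 nm background. Viability taken relative to untreated controls (100%). IC50 from concentration-response curves, mean ± SD of four independent experiments.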

[2] = Cytotoxicity against human 518A2 cells after 48 hrs by MTT assay; assay type: functional, cell-based; details: 518A2, 48 h; procedure, shortened: as §1
[3] = Cytotoxicity against human 518A2 cells after 72 hrs by MTT assay; assay type: functional, cell-based; details: 518A2, 72 h; procedure, shortened: as §1
HL-60 [4] = assay: Cytotoxicity against human HL60 cells after 24 hrs by MTT assay; assay type: functional, cell-based; details: HL-60, 24 h; procedure, shortened: as §1
HL-60 [5] = assay: Cytotoxicity against human HL60 cells after 48 hrs by MTT assay; assay type: functional, cell-based; details: HL-60, 48 h; procedure, shortened: as §1
HL-60 [6] = assay: Cytotoxicity against human HL60 cells after 72 hrs by MTT assay; assay type: functional, cell-based; details: HL-60, 72 h; procedure, shortened: as §1
[7] = Cytotoxicity against human vinblastine-resistant KBV1 cells after 24 hrs by MTT assay; assay type: functional, cell-based; details: KB-V1, 24 h; procedure, shortened: as §1
[8] = Cytotoxicity against human vinblastine-resistant KBV1 cells after 48 hrs by MTT assay; assay type: functional, cell-based; details: KB-V1, 48 h; procedure, shortened: as §1
[9] = Cytotoxicity against human vinblastine-resistant KBV1 cells after 72 hrs by MTT assay; assay type: functional, cell-based; details: KB-V1, 72 h; procedure, shortened: as §1
MCF7 [10] = assay: Cytotoxicity against human topotecan-resistant MCF7 cells after 24 hrs by MTT assay; assay type: functional, cell-based; details: MCF7, 24 h; procedure, shortened: as §1
MCF7 [11] = assay: Cytotoxicity against human topotecan-resistant MCF7 cells after 48 hrs by MTT assay; assay type: functional, cell-based; details: MCF7, 48 h; procedure, shortened: as §1
MCF7 [12] = assay: Cytotoxicity against human topotecan-resistant MCF7 cells after 72 hrs by MTT assay; assay type: functional, cell-based; details: MCF7, 72 h; procedure, shortened: as §1
HL-60 [13] = assay: Induction of apoptosis in human HL60 cells assessed as DNA ladder formation at 5 uM after 24 hrs by agarose gel electrophoresis; assay type: functional, cell-based
Procedure, shortened: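 HL-60 cells incubated with 5 µM compound for 24 h, then examined for DNA ladder patterns.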

HL-60 [14] = assay: Induction of apoptosis in human HL60 cells assessed as increase of caspase 8 activity at 5 uM after 8 to 18 hrs by luminometric assay; assay type: functional, cell-based
Procedure, shortened: (§2)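 HL-60 leukaemia cells were treated with test compound and sampled at intervals from 1 to 24 h. Protein was measured by Bradford. Caspase-9 (Caspase-Glo 8 for line 1) was read from a luminogenic peptide substrate as relative luminescence.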

HL-60 [15] = assay: Induction of apoptosis in human HL60 cells assessed as increase of caspase 3 activity at 5 uM after 8 to 18 hrs by luminometric assay; assay type: functional, cell-based
Procedure, shortened: (§3)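 HL-60 and 518A2 cells treated with 5 µM compound and sampled at intervals from 1 to 24 h. Lysed in 50 mM Tris-HCl pH 7.4, 150 mM NaCl, 1% Triton X-100 with protease inhibitors for 15 min at 4 °C, spun at 800 g. Protein measured by Bradford. Caspase-3/7, -8 and -9 activities read with luminogenic peptide substrates; reported as relative luminescence.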

HL-60 [16] = assay: Induction of apoptosis in human HL60 cells assessed as increase of caspase 9 activity at 5 uM measured up to 24 hrs by luminometric assay; assay type: functional, cell-based; procedure, shortened: as §2
HL-60 [17] = assay: Induction of apoptosis in human HL60 cells assessed as increase of ratio of Bax to Bcl-2 mRNA expression at 5 uM after 6 to 18 hrs by RT-PCR analysis; assay type: functional, cell-based
Procedure, shortened: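 Real-time PCR of bax and bcl-2 mRNA in HL-60 cells after 6 h and 18 h exposure to test compound. Each gene was normalised to GAPDH, and the bax/bcl-2 expression ratio was reported.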

518A2 [18] = assay: Induction of apoptosis in human 518A2 cells assessed as increase of ratio of Bax to Bcl-2 mRNA expression at 5 uM after 6 to 18 hrs by RT-PCR analysis; assay type: functional, cell-based
Procedure, shortened: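 518A2 cells exposed to 5 µM compound for 6 h or 18 h. bax and bcl-2 mRNA quantified by real-time PCR, normalised to GAPDH, and expressed as the bax/bcl-2 ratio.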

518A2 [19] = assay: Induction of apoptosis in human 518A2 cells assessed as appearance of intact mitochondria in cytosol at 5 uM after 6 hrs using JC1 dye relative to control; assay type: functional
Procedure, shortened: (§4)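 Mitochondrial membrane potential measured with JC-1. Cells exposed to 5 µM compound for 6 or 18 h, pelleted at 400 g, stained with 0.2× JC-1 at 37 °C for 15 min (HL-60) or 35 min (518A2), washed and resuspended in PBS. Red fluorescence (ex 585/em 590 nm) and green (ex 510/em 527 nm) read; red/green ratio relative to untreated controls (100%). Mean ± SD, four independent experiments.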

518A2 [20] = assay: Induction of apoptosis in human 518A2 cells assessed as appearance of intact mitochondria in cytosol at 5 uM after 18 hrs using JC1 dye relative to control; assay type: functional; procedure, shortened: as §4
HL-60 [21] = assay: Induction of apoptosis in human HL60 cells assessed as appearance of intact mitochondria in cytosol at 5 uM after 6 hrs using JC1 dye relative to control; assay type: functional; procedure, shortened: as §4
HL-60 [22] = assay: Induction of apoptosis in human HL60 cells assessed as appearance of intact mitochondria in cytosol at 5 uM after 18 hrs using JC1 dye relative to control; assay type: functional; procedure, shortened: as §4
[23] = Cytotoxicity against human 518A2 cells assessed as increase in ROS production at 5 uM after 24 hrs by NBT reduction assay relative to control; assay type: functional
Procedure, shortened: (§5)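 NBT assay. HL-60 cells (0.5×10⁶/mL) or trypsinised 518A2 cells (5×10⁴/mL) pre-incubated 24 h at 37 °C, then given compound at a final 5 µM for 24 or 72 h. Medium removed; cells incubated with 0.1% NBT for 1 h (HL-60) or 4 h (518A2). Diformazan dissolved in 2 M KOH/DMSO; A630 read against 405 nm. Given as % of untreated controls; double quadruplicates.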

[24] = Cytotoxicity against human 518A2 cells assessed as increase in ROS production at 5 uM after 72 hrs by NBT reduction assay relative to control; assay type: functional; procedure, shortened: as §5
HL-60 [25] = assay: Cytotoxicity against human HL60 cells assessed as increase in ROS production at 5 uM after 24 hrs by NBT reduction assay relative to control; assay type: functional; procedure, shortened: as §5
HL-60 [26] = assay: Cytotoxicity against human HL60 cells assessed as increase in ROS production at 5 uM after 72 hrs by NBT reduction assay relative to control; assay type: functional; procedure, shortened: as §5
HL-60 [27] = assay: Induction of apoptosis in human HL60 cells assessed as increase of caspase 9 activity at 5 uM after 12 hrs by luminometric assay; assay type: functional, cell-based; procedure, shortened: as §2
HL-60 [28] = assay: Induction of apoptosis in human HL60 cells assessed as increase of caspase 8 activity at 5 uM after 12 hrs by luminometric assay; assay type: functional, cell-based; procedure, shortened: as §3
HL-60 [29] = assay: Induction of apoptosis in human HL60 cells assessed as increase of caspase 3 activity at 5 uM after 18 hrs by luminometric assay; assay type: functional, cell-based; procedure, shortened: as §3
HL-60 [30] = assay: Induction of apoptosis in human HL60 cells assessed as increase of caspase 8 activity at 5 uM after 24 hrs by luminometric assay; assay type: functional, cell-based; procedure, shortened: as §3
518A2 [31] = assay: Induction of apoptosis in human 518A2 cells assessed as increase of caspase 8 activity at 5 uM after 6 hrs by luminometric assay; assay type: functional, cell-based; procedure, shortened: as §3
518A2 [32] = assay: Induction of apoptosis in human 518A2 cells assessed as increase of caspase 3 activity at 5 uM after 8 hrs by luminometric assay; assay type: functional, cell-based; procedure, shortened: as §3

Structure (SMILES) | IC50 [1] [µM] | IC50 [2] [µM] | IC50 [3] [µM] | IC50 (HL-60 [4]) [µM] | IC50 (HL-60 [5]) [µM] | IC50 (HL-60 [6]) [µM] | IC50 [7] [µM] | IC50 [8] [µM] | IC50 [9] [µM] | IC50 (MCF7 [10]) [µM] | IC50 (MCF7 [11]) [µM] | IC50 (MCF7 [12]) [µM] | Activity (HL-60 [13]) | Activity (HL-60 [17]) | Activity (518A2 [18]) | Activity (518A2 [19]) [%] | Activity (518A2 [20]) [%] | Activity (HL-60 [21]) [%] | Activity (HL-60 [22]) [%] | Activity [23] [%] | further results
CC/C=C\C/C=C\C/C=C\CCCCCCCC(=O)N/N=C(\CO)[C@]1(O)Cc2c(O)c3c(c(O)c2[C@@H](O[C@H]2C[C@H](N)[C@H](O)[C@H](C)O2)C1)C(=O)c1c(OC)cccc1C3=O.Cl [DOXORUBICIN LINOLENOYLHYDRAZONE HYDROCHLORIDE] | 7.4 | 0.32 | 0.14 | 5.1 | 1.2 | 0.81 | 40.8 | 20.5 | 14 | 5.7 | 4.3 | 3.6 | Active | Active | Active | 120 | 96 | 103 | 71 | 2.9 | Activity (HL-60 [14]): Active; Activity (HL-60 [15]): Active; Activity (HL-60 [16]): inactive; Activity [24]: 45.1%; Activity (HL-60 [25]): 1%; Activity (HL-60 [26]): 3%
COc1cccc2c1C(=O)c1c(O)c3c(c(O)c1C2=O)C[C@@](O)(/C(CO)=N/NC(=O)CC(=O)O[C@@H]1C[C@H](C)CC[C@H]1C(C)C)C[C@@H]3O[C@H]1C[C@H](N)[C@H](O)[C@H](C)O1.Cl [DOXORUBICIN MENTHOXYCARBONYLACETYLHYDRAZONE HYDROCHLORIDE] | 0.71 | 0.54 | 0.14 | 0.57 | 0.26 | 0.23 | 17.8 | 18.4 | 10.3 | 8.4 | 3.8 | 2.7 | Active | Active | Active | 93 | 61 | 76 | 36 | 3 | Activity (HL-60 [27]): Active; Activity (HL-60 [28]): Active; Activity (HL-60 [29]): Active; Activity (HL-60 [30]): Active; Activity (518A2 [31]): Active; Activity (518A2 [32]): Active; Activity [24]: 16.2%; Activity (HL-60 [25]): 3.8%; Activity (HL-60 [26]): 11.2%
